# Legend:
# Assay in all cases: intrinsic fluorescence titration
# Assay type in all cases: binding
# [1] = molecular target: SULT1B1 (hSULT1B1, wildtype) (Homo sapiens, UniProt O43704)
# Procedure, shortened: (§1)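 Ligand: PAP (cofactor product). Protein: N-terminal 6xHis human SULT1B1, expressed in E. coli BL21-DE3-RIL (IPTG, 20°C) and purified on Ni-NTA. 0.20 µM enzyme in 10 mM sodium phosphate pH 7.8, 10% glycerol, 150 mM NaCl. PAP titrated in; each step mixed 15 s, then intrinsic fluorescence (ex 282, em 338) read for 15 s. Kd from one-site hyperbolic fit; triplicate runs.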
# [2] = molecular target: SULT1B1 (hSULT1B1, wildtype) (Homo sapiens, UniProt O43704, E275K)
# Procedure, shortened: as §1
# [3] = molecular target: SULT1B1 (hSULT1B1, wildtype) (Homo sapiens, UniProt O43704, K266E)
# [4] = molecular target: SULT1B1 (hSULT1B1, wildtype) (Homo sapiens, UniProt O43704, E275K/H109Y)
# Procedure, shortened: as §1
# [5] = molecular target: SULT1B1-K266E/E275K heterodimer (Homo sapiens, UniProt O43704, E275K/K266E)
# Procedure, shortened: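 His-tagged K266E and E275K SULT1B1 subunits were purified separately from E. coli, then co-incubated at normalized concentrations for 1 h on ice to form the heterodimer. 0.20 µM enzyme in 10 mM sodium phosphate pH 7.8, 10% glycerol, 150 mM NaCl. PAP added stepwise; intrinsic fluorescence (ex 282/em 338) averaged over 15 s after 15 s mixing. Kd from one-site hyperbolic fit; triplicate.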
# SULT1B1 (hSULT1B1, wildtype) (Homo sapiens, UniProt O43704), sequence (O43704 whole entry): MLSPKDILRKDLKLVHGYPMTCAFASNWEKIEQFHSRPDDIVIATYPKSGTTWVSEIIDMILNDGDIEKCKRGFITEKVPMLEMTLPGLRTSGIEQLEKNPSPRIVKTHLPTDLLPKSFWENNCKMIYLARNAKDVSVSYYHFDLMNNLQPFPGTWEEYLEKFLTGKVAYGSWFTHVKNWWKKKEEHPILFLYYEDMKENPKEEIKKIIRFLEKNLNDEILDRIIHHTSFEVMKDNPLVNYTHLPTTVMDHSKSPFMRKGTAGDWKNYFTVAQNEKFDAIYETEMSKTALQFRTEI
# SULT1B1 (hSULT1B1, wildtype) (Homo sapiens, UniProt O43704, E275K/H109Y), sequence (O43704 whole entry H109Y/E275K): as the sequence (O43704 whole entry) above, with H109Y, E275K counted along it
# SULT1B1 (hSULT1B1, wildtype) (Homo sapiens, UniProt O43704, E275K), sequence (O43704 whole entry E275K): as the sequence (O43704 whole entry) above, with E275K counted along it
# SULT1B1-K266E/E275K heterodimer, sequence (O43704 whole entry K266E): as the sequence (O43704 whole entry) above, with K266E counted along it
# SULT1B1-K266E/E275K heterodimer, sequence (O43704 whole entry E275K): as the sequence (O43704 whole entry) above, with E275K counted along it
# SULT1B1 (hSULT1B1, wildtype) (Homo sapiens, UniProt O43704, K266E), sequence (O43704 whole entry K266E): as the sequence (O43704 whole entry) above, with K266E counted along it
structure (smiles),measurement,setting,value
"Nc1ncnc2c1ncn2[C@@H]1O[C@H](COP(=O)(O)O)[C@@H](OP(=O)(O)O)[C@H]1O [PAP, 3′,5′-diphosphoadenosine]",Kd,[1],106 ± 9 nM
same,Kd,[2],80 ± 9 nM
same,Kd,[3],1470 nM
same,Kd,[4],668 ± 31 nM
same,Kd,[5],180 ± 6 nM

# Source: PMC4982705 (Biochemical pharmacology, 2016)
